Measurements from different studies.
Target: Mitogen-activated protein kinase kinase kinase 12 (MAP3K12, Homo sapiens, UniProt Q12852)
One construct used (Q12852 1-859): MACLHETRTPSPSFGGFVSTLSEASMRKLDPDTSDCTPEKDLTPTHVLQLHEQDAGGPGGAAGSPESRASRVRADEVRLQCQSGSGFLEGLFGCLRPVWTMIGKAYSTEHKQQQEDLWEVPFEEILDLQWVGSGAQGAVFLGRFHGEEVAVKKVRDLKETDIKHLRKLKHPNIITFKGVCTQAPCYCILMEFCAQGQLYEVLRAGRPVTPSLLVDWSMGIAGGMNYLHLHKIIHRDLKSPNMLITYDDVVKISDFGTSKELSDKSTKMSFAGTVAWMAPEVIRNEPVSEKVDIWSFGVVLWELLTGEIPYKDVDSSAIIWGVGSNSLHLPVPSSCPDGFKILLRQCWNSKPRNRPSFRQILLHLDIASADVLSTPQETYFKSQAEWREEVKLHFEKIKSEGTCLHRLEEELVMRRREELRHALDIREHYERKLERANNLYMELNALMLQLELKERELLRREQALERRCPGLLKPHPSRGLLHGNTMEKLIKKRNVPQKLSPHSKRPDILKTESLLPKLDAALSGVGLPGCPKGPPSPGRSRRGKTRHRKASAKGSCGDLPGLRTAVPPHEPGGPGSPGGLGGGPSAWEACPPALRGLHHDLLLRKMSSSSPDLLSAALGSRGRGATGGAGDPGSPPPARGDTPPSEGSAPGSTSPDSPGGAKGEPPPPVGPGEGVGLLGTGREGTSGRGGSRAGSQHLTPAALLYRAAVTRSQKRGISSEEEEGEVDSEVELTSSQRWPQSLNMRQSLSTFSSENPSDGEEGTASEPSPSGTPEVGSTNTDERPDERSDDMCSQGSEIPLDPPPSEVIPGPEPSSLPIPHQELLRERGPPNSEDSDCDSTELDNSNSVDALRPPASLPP

Structure (SMILES) | effect on | technique | concentration | remaining binding [%]
O=C(c1ccc(Nc2ncc(Cl)c(-c3cc4ccccc4s3)n2)cc1)N1CCC(N2CCCC2)CC1 | binding | competition with immobilised ligand | 1 µM | 6.9
CN(C)c1nccc(-c2cnn3ncccc23)n1 | binding |  | 1 µM | 98
O=C(Nc1c[nH]nc1C(=O)NC1CCNCC1)c1cc(F)cc(F)c1 | binding | competition with immobilised ligand | 1 µM | 88
COc1ncc2cc3ccccc3nc2c1C#N | cell-free assay | competition with immobilised ligand | 5 µM | 81
FC(F)(F)c1ccc2c(c1)nc(-c1cccnc1)n2C1CC1 | cell-free assay | competition with immobilised ligand | 1 µM | 100
CCN1CCN(Cc2ccc(C(=O)Nc3ccc(C)c(Oc4ccc5c(c4)CC(=O)N5)c3)cc2C(F)(F)F)CC1 | binding | competition with immobilised ligand | 1 µM | 100
c1cnn2ncc(-c3ccnc(N4CCC45COC5)n3)c2c1 | binding |  | 1 µM | 74
Cc1cc(-n2nc(Cc3cc(F)cc(C(F)(F)F)c3)nc2C)ccc1C(N)=O | cell-free assay | competition with immobilised ligand | 1 µM | 100
F[C@@H]1CCN(c2nccc(-c3cnn4ncccc34)n2)C1 | binding |  | 1 µM | 100
C[C@@H]1CN(c2cc(-c3n[nH]c4ccc(OC5(C)CC5)cc34)ncn2)C[C@H](C)O1 | cell-free assay | competition with immobilised ligand | 0.1 µM | 82
O=C(c1ccc(Nc2nccc(-c3cc4ccccc4s3)n2)cc1)N1CCC(N2CCCC2)CC1 | binding | competition with immobilised ligand | 1 µM | 28
C[C@@H]1CCN(c2nccc(-c3cnn4ncccc34)n2)C1 | binding |  | 1 µM | 75
O=C(c1ccc(Nc2ncc(Cl)c(-c3ccc(Cl)s3)n2)cc1)N1CCC(N2CCCC2)CC1 | binding | competition with immobilised ligand | 1 µM | 7.8
COc1cnc(Nc2cccc(S(N)(=O)=O)c2)nc1N1CCN(c2ccccc2)CC1 | binding | competition with immobilised ligand | 1 µM | 72
O=C(NS(=O)(=O)c1ccc(NCC2CCOCC2)c([N+](=O)[O-])c1)c1ccc(N2CCN(Cc3ccc(C(F)(F)F)cc3-c3ccc(Cl)cc3)CC2)cc1Oc1cnc2[nH]ccc2c1 | cell-free assay | competition with immobilised ligand | 1 µM | 100
Nc1ncc2c(n1)-c1c([nH]c3ccc(C#CC4CC4)cc13)CCCC2 | binding | competition with immobilised ligand | 1 µM | 93
N[C@H]1CCN(c2nccc(-c3cnn4ncccc34)n2)C1 | binding |  | 1 µM | 71
CC(=O)C1=C(C)N(c2cccc(C(F)(F)F)c2)C(=O)N[C@@H]1c1ccc(C#N)nc1 | cell-free assay | competition with immobilised ligand | 1 µM | 86.8
CN(CCCC(F)(F)F)c1nccc(-c2cnn3ncccc23)n1 | binding |  | 1 µM | 100
CN1CCN(c2cnc3c(C4CCN(C(=O)c5ccc(OC(F)(F)F)cc5N)CC4)ncnc3c2)CC1 | cell-free assay | competition with immobilised ligand | 1 µM | 100
